Test results from ChEMBL document CHEMBL5724801, “EUbOPEN Chemogenomics Library - Multiplex” (2024).
Values joined by “and” are separate entries in the source; they are usually repeats but may differ in a detail not shown here. Equal values may be shown once.

Test system: Fibroblast
Assay: Multiplex assay against human fibroblast
Type: toxicity, cell-based
In short: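 Hoechst33342, BioTracker Green Microtubule Cytoskeleton Dye, MitoTracker Red and Annexin V Alexa Fluor 680 were added to live cells at seeding, and imaging on a CQ1 microscope at 37°C and 5% CO2 followed compound addition. Gating by CellPathfinder machine learning separated cells into Hoechst high-intensity objects or normal cells, then normal cells into healthy, pyknosed or fragmented nuclei, then pyknosed cells into mitotic or apoptotic. Per cents of healthy-nucleus cells are reported for the tubulin, mitochondrial-mass and membrane-permeability phenotypes.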

[1] = 12 h, 1 µM, compound concentration 1 uM
[2] = 12 h, 10 µM, compound concentration 10 uM
[3] = 24 h, 1 µM, compound concentration 1 uM
[4] = 24 h, 10 µM, compound concentration 10 uM
[5] = 48 h, 1 µM, compound concentration 1 uM
[6] = 48 h, 10 µM, compound concentration 10 uM

CC(C)Oc1ccc(F)c(-c2cnc(N)c(C(=O)Nc3cnccc3N3CCC[C@@H](C(=O)O)C3)n2)c1
Population Apoptotic (%) [1]: 23.53% and 20.59% | Population Fragmented Nuclei (%) [1]: 23.08% and 16.74% | Population Healthy Nuclei (%) [1]: 53.85% and 68.67% | Population Hoechst High Intensity Objects (%) [1]: 0% | Population Membrane Permeable-Phenotype (%) [1]: 1.68% and 3.12% | Population Mitochondria Different-Phenotype (%) [1]: 7.56% and 5.62% | Population Mitotic Cells (%) [1]: 76.47% and 79.41% | Population Normal (%) [1]: 100% | Population Pyknosed Nuclei (%) [1]: 23.08% and 14.59% | Population Tubulin-Different-Phenotype (%) [1]: 15.97% and 18.12% | Total Cell Count [1]: 221 and 233 | Population Apoptotic (%) [2]: 16.67% and 33.33% | Population Fragmented Nuclei (%) [2]: 29.81% and 29.75% | Population Healthy Nuclei (%) [2]: 60.87% and 65.82% | Population Hoechst High Intensity Objects (%) [2]: 0% | Population Membrane Permeable-Phenotype (%) [2]: 16.33% and 15.38% | Population Mitochondria Different-Phenotype (%) [2]: 5.61% and 3.53% | Population Mitotic Cells (%) [2]: 83.33% and 66.67% | Population Normal (%) [2]: 100% | Population Pyknosed Nuclei (%) [2]: 9.32% and 4.43% | Population Tubulin-Different-Phenotype (%) [2]: 45.92% and 79.17% | Total Cell Count [2]: 322 and 474 | Population Fragmented Nuclei (%) [3]: 24.16% and 21.57% | Population Healthy Nuclei (%) [3]: 52.79% and 67.45% | Population Hoechst High Intensity Objects (%) [3]: 0% | Population Membrane Permeable-Phenotype (%) [3]: 4.23% and 3.49% | Population Mitochondria Different-Phenotype (%) [3]: 2.11% and 4.65% | Population Mitotic Cells (%) [3]: 93.55% and 71.43% | Population Normal (%) [3]: 100% | Population Pyknosed Nuclei (%) [3]: 23.05% and 10.98% | Population Tubulin-Different-Phenotype (%) [3]: 14.79% and 23.26% | Total Cell Count [3]: 269 and 255 | Population Apoptotic (%) [4]: 11.11% and 17.65% | Population Fragmented Nuclei (%) [4]: 39.53% and 37.88% | Population Healthy Nuclei (%) [4]: 53.49% and 59.43% | Population Hoechst High Intensity Objects (%) [4]: 0% | Population Membrane Permeable-Phenotype (%) [4]: 13.04% and 18.13% | Population Mitochondria Different-Phenotype (%) [4]: 11.11% and 4.27% | Population Mitotic Cells (%) [4]: 88.89% and 82.35% | Population Normal (%) [4]: 100% | Population Pyknosed Nuclei (%) [4]: 6.98% and 2.69% | Population Tubulin-Different-Phenotype (%) [4]: 58.94% and 76% | Total Cell Count [4]: 387 and 631 | Population Apoptotic (%) [5]: 11.96% and 8.33% | Population Fragmented Nuclei (%) [5]: 17.32% and 18.8% | Population Healthy Nuclei (%) [5]: 61.43% and 70.94% | Population Hoechst High Intensity Objects (%) [5]: 0% | Population Membrane Permeable-Phenotype (%) [5]: 1.88% and 3.61% | Population Mitochondria Different-Phenotype (%) [5]: 6.39% and 2.41% | Population Mitotic Cells (%) [5]: 88.04% and 91.67% | Population Normal (%) [5]: 100% | Population Pyknosed Nuclei (%) [5]: 21.25% and 10.26% | Population Tubulin-Different-Phenotype (%) [5]: 24.06% and 42.97% | Total Cell Count [5]: 433 and 351 | Population Apoptotic (%) [6]: 25% and 75% | Population Fragmented Nuclei (%) [6]: 43.91% and 38.05% | Population Healthy Nuclei (%) [6]: 54.09% and 60.35% | Population Hoechst High Intensity Objects (%) [6]: 0% | Population Membrane Permeable-Phenotype (%) [6]: 15.74% and 24.56% | Population Mitochondria Different-Phenotype (%) [6]: 9.88% and 3.1% | Population Mitotic Cells (%) [6]: 75% and 25% | Population Normal (%) [6]: 100% | Population Pyknosed Nuclei (%) [6]: 2% and 1.6% | Population Tubulin-Different-Phenotype (%) [6]: 61.73% and 91.37% | Total Cell Count [6]: 599 and 749

COc1ccc2nc3ccc(OC)cc3c(SCCCN)c2c1.Cl
Population Apoptotic (%) [1]: 27.78% and 22.73% | Population Fragmented Nuclei (%) [1]: 27.67% and 18.52% | Population Healthy Nuclei (%) [1]: 58.1% and 71.3% | Population Hoechst High Intensity Objects (%) [1]: 0% | Population Membrane Permeable-Phenotype (%) [1]: 4.08% and 5.19% | Population Mitochondria Different-Phenotype (%) [1]: 10.88% and 10.39% | Population Mitotic Cells (%) [1]: 72.22% and 77.27% | Population Normal (%) [1]: 100% | Population Pyknosed Nuclei (%) [1]: 14.23% and 10.19% | Population Tubulin-Different-Phenotype (%) [1]: 28.57% and 25.97% | Total Cell Count [1]: 253 and 216 | Population Apoptotic (%) [2]: 50% | Population Fragmented Nuclei (%) [2]: 83.22% and 87.99% | Population Healthy Nuclei (%) [2]: 15.99% and 11.88% | Population Hoechst High Intensity Objects (%) [2]: 0.3% and 6.47% | Population Membrane Permeable-Phenotype (%) [2]: 6.17% and 4.52% | Population Mitochondria Different-Phenotype (%) [2]: 24.69% and 15.25% | Population Mitotic Cells (%) [2]: 50% | Population Normal (%) [2]: 99.7% and 93.53% | Population Pyknosed Nuclei (%) [2]: 0.79% and 0.13% | Population Tubulin-Different-Phenotype (%) [2]: 53.09% and 68.93% | Total Cell Count [2]: 1016 and 1593 | Population Apoptotic (%) [3]: 7.41% and 18.18% | Population Fragmented Nuclei (%) [3]: 25% and 14.63% | Population Healthy Nuclei (%) [3]: 63.36% and 74.63% | Population Hoechst High Intensity Objects (%) [3]: 0% | Population Membrane Permeable-Phenotype (%) [3]: 4.76% and 3.27% | Population Mitochondria Different-Phenotype (%) [3]: 5.44% and 7.84% | Population Mitotic Cells (%) [3]: 92.59% and 81.82% | Population Normal (%) [3]: 100% | Population Pyknosed Nuclei (%) [3]: 11.64% and 10.73% | Population Tubulin-Different-Phenotype (%) [3]: 25.17% and 21.57% | Total Cell Count [3]: 232 and 205 | Population Fragmented Nuclei (%) [4]: 83.95% and 88.56% | Population Healthy Nuclei (%) [4]: 15.31% and 11.32% | Population Hoechst High Intensity Objects (%) [4]: 0% and 5.09% | Population Membrane Permeable-Phenotype (%) [4]: 1.21% and 3.16% | Population Mitochondria Different-Phenotype (%) [4]: 27.27% and 24.21% | Population Mitotic Cells (%) [4]: 87.5% and 50% | Population Normal (%) [4]: 100% and 94.91% | Population Pyknosed Nuclei (%) [4]: 0.74% and 0.12% | Population Tubulin-Different-Phenotype (%) [4]: 47.27% and 59.47% | Total Cell Count [4]: 1078 and 1768 | Population Fragmented Nuclei (%) [5]: 28.35% and 15.03% | Population Healthy Nuclei (%) [5]: 66.14% and 83.42% | Population Hoechst High Intensity Objects (%) [5]: 0% | Population Membrane Permeable-Phenotype (%) [5]: 1.79% and 1.24% | Population Mitotic Cells (%) [5]: 71.43% and 100% | Population Normal (%) [5]: 100% | Population Pyknosed Nuclei (%) [5]: 5.51% and 1.55% | Population Tubulin-Different-Phenotype (%) [5]: 18.45% and 20.5% | Total Cell Count [5]: 254 and 193 | Population Apoptotic (%) [6]: 60% | Population Fragmented Nuclei (%) [6]: 84.38% and 88.09% | Population Healthy Nuclei (%) [6]: 15.23% and 11.61% | Population Hoechst High Intensity Objects (%) [6]: 1.01% and 7.64% | Population Membrane Permeable-Phenotype (%) [6]: 2.56% and 4.71% | Population Mitochondria Different-Phenotype (%) [6]: 6.67% and 4.19% | Population Mitotic Cells (%) [6]: 40% | Population Normal (%) [6]: 98.99% and 92.36% | Population Pyknosed Nuclei (%) [6]: 0.39% and 0.3% | Population Tubulin-Different-Phenotype (%) [6]: 27.69% and 51.83% | Total Cell Count [6]: 1293 and 1781
